{"data": "Results gathered from unrelated publications", "PRPF4B": "Serine/threonine-protein kinase PRP4 homolog (PRPF4B, Homo sapiens, UniProt Q13523)", "note": "Each line is one published result; the experiments were not run side by side."}
{"SMILES": "Brc1cc2c(N3CCNCC3)nccn2c1", "target": "Beta-secretase 1 (BACE1, Homo sapiens, UniProt P56817)", "test": "thermal stability, DSF", "conditions": "2.1 mM, pH 5.4", "measurement": "ΔTm", "value": "-0.27 °C"}
{"SMILES": "Cn1cc(-c2cc(F)cc(N3CCn4c(cc5c4CCCC5)C3=O)c2CO)cc(Nc2ccc(N3CCN(C4COC4)CC3)cn2)c1=O", "target": "Muscle, skeletal receptor tyrosine-protein kinase (MUSK, Homo sapiens, UniProt O15146)", "test": "enzyme activity, inhibitor", "conditions": "0.1 µM", "measurement": "inhibition", "value": "17%"}
{"SMILES": "COc1ccc(S(=O)(=O)N2CCCCC2)cc1C", "target": "Vasopressin V2 receptor (AVPR2, Homo sapiens, UniProt P30518)", "test": "ligand displacement, radioligand", "conditions": "10 µM", "measurement": "inhibition", "value": "< 30%"}
{"SMILES": "COc1ncccc1-c1cnn2ccc(N3CCN(C(=O)OC(C)C)CC3)nc12", "target": "PRPF4B", "test": "binding, competition with immobilised ligand", "conditions": "1 µM", "measurement": "remaining binding", "value": "28%"}
{"SMILES": "Nc1cccc(-c2nsc(=O)o2)c1", "target": "Proteasome Macropain subunit MB1 (PSMB5, Homo sapiens, UniProt P28074)", "test": "enzyme activity, inhibitor", "measurement": "kinact/KI", "value": "7.2 M⁻¹ s⁻¹"}
{"SMILES": "O=C(Nc1cccnn1)N1CCN([C@@H]2CCOc3cc(C(F)(F)F)ccc32)CC1", "target": "Melanocortin receptor 3 (MC3R, Homo sapiens, UniProt P41968)", "test": "cell-free assay", "conditions": "20 µM", "measurement": "inhibition", "value": "13%"}
{"SMILES": "Cc1nn(C)cc1-c1nc2c(N3CCN(Cc4ccc(Cl)cc4)CC3)c(Cl)cnc2[nH]1", "target": "Epidermal growth factor receptor (EGFR, Homo sapiens, UniProt P00533, G719C)", "test": "binding, competition with immobilised ligand", "conditions": "1 µM", "measurement": "remaining binding", "value": "86%"}
{"SMILES": "C#Cc1n[nH]c2c(-c3cn(C(C)c4ccccn4)c(=O)[nH]c3=O)cc(F)cc12 (stereo not drawn)", "target": "Epidermal growth factor receptor (EGFR, Homo sapiens, UniProt P00533, L858R/T790M)", "test": "enzyme activity, inhibitor", "conditions": "1 µM", "measurement": "inhibition", "value": "-1.7%"}
{"SMILES": "CCN(CC)CCCC[C@H](NC(=O)[C@H](CC(C)C)NC(=O)[C@H](C)NC(=O)[C@H](Cc1ccccc1)NC(=O)c1ccc(C(C)(C)C)cc1)C(=O)N[C@@H](CO)C(=O)OC", "target": "Nucleosome-remodeling factor subunit BPTF (BPTF, Homo sapiens, UniProt Q12830)", "test": "thermal stability, DSF", "conditions": "25 µM", "measurement": "ΔTm", "value": "0 °C"}
{"SMILES": "Nc1ncc(-c2nc(N3CCOCC3)nc(N3CCOCC3)n2)c(C(F)F)n1", "target": "Microtubule-associated serine/threonine-protein kinase 1 (MAST1, Homo sapiens, UniProt Q9Y2H9)", "test": "binding, competition with immobilised ligand", "conditions": "10 µM", "measurement": "remaining binding", "value": "90%"}
{"SMILES": "CCN1CCN(Cc2ccc(C(=O)Nc3ccc(C)c(Oc4ccc5c(c4)CC(=O)N5)c3)cc2C(F)(F)F)CC1", "target": "PRPF4B", "test": "binding, competition with immobilised ligand", "conditions": "1 µM", "measurement": "remaining binding", "value": "100%"}
{"SMILES": "Cn1cc(-c2cccc(N3CCc4c(sc5c4CC(C)(C)C5)C3=O)c2CO)cc(Nc2ccncn2)c1=O", "target": "PAS domain-containing serine/threonine-protein kinase (PASK, Homo sapiens, UniProt Q96RG2)", "test": "enzyme activity, inhibitor", "conditions": "1 µM", "measurement": "inhibition", "value": "21%"}
